Compound activity: PubChem BioAssay, Broad Institute
Many of the other results were omitted from the sample, so hits are more common in it than they were.
PGC1a Ac signal – raises PGC1a acetylation signal in U2OS cells; U2OS PGC1a acetylation AlphaScreen, overnight; activation, % at 15.6 µM; actives 0.21% (n = 350,000);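 active means every replicate reaching activation of at least 50%, whatever the mean replicate activation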;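 further: hits raise the AlphaScreen acetylation signal above neutral controls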
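Test system: U2OS cells expressing flag-PGC1a plus GCN5; Amount: 7000 U2OS cells per well; Compound: single test concentration per compound; Incubation: compound overnight at 37 °C, each detection step 1 h RT; Signal: AlphaScreen lysate read.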
* marks the source's active call; other numbers are inactive results.

Screening Cc1ccc(NC(=O)c2ccc([N+](=O)[O-])o2)cc1C returned PGC1a Ac signal 90*.
For COc1ccc(-n2nc(C#N)c(Cl)cc2=O)cc1 the results were PGC1a Ac signal -90.
Screening COc1cc(C2Nc3cccc4cccc(c34)N2)ccc1OC(C)=O returned PGC1a Ac signal -56.
`O=S(=O)(c1ccccc1)c1ncc(C(F)(F)F)cc1Cl` gave PGC1a Ac signal 55*.
`CCC(CC)NC(=O)Cc1ccc(S(=O)(=O)N2CCOCC2)s1` gave PGC1a Ac signal 52*.
COc1ccc(CC(CC(=O)O)C(=O)Nc2ccc(OC)cc2)cc1 (stereo not given) was read as PGC1a Ac signal 50*.
`COc1ccccc1OCCn1c(C(C)O)nc2ccccc21` (stereo not given) gave PGC1a Ac signal 57*.
O=Nc1c2nc3ccccc3n(O)c-2c2ccccc12 was read as PGC1a Ac signal 61*.
Cc1cc(N2CCN(C)CC2)nc2ccc(NC(=S)N3CCN(c4cccc(Cl)c4)CC3)cc12 was read as PGC1a Ac signal -48.
For CC(C)(C)c1ccc2c(c1)OC(C(=O)N/N=C/c1ccc([N+](=O)[O-])o1)CO2 (stereo not given) the results were PGC1a Ac signal 165*.
Screening Cc1ccccc1NC(=O)/C(C#N)=C\c1cc(C)n(-c2ccc(C(=O)O)cc2)c1C returned PGC1a Ac signal -44.
Cn1cnnc1Sc1ccc(/C=C/C(=O)c2ccc(O)cc2)cc1[N+](=O)[O-] was read as PGC1a Ac signal 58*.
For COc1ccc(CCN2C(=O)N(c3ccc(OC)cc3)C(=O)C2CC(=O)Nc2ccccc2)cc1 (stereo not given) the results were PGC1a Ac signal -48.
`Cn1nc([N+](=O)[O-])nc1S(C)(=O)=O` gave PGC1a Ac signal 95*.
Screening CC/C(=C(\c1ccccc1)c1ccc(OCCN(C)C)cc1)c1ccccc1 returned PGC1a Ac signal 124*.
Screening Cc1cc(C(=O)CSc2nnc(-c3ccccc3)o2)c(C)n1CC1COc2ccccc2O1 (stereo not given) returned PGC1a Ac signal -51.
COc1ccccc1C1c2ccc3ccccc3c2Oc2ncn(CCN(C)C)c(=N)c21 (stereo not given) was read as PGC1a Ac signal 58*.
COc1cc(CN2[C@@H]3CNC[C@H]2C3c2ccc(-c3ccccc3)cc2)cc(OC)c1 (stereo not given in full) was read as PGC1a Ac signal 52*.
CCOC(=O)Cn1cnc2scc(-c3ccccc3)c2c1=O was read as PGC1a Ac signal -43.
`CCC(=O)Nc1ccnc(-c2cccnc2)n1` gave PGC1a Ac signal -42.
For O=C(N/N=C/C(Br)=C/c1ccccc1)c1n[nH]c2c1CCC2 the results were PGC1a Ac signal 72*.
Clc1ccccc1CN1CCSCC1 was read as PGC1a Ac signal -47.
Screening O=C(N/N=C/c1cccc([N+](=O)[O-])c1)C1COc2ccccc2O1 (stereo not given) returned PGC1a Ac signal 188*.
CCC(=O)N[C@H]1CC[C@H](CC(=O)OC)O[C@H]1CO was read as PGC1a Ac signal -43.
CCC(=O)NC(c1cccs1)c1ccc2cccnc2c1O (stereo not given) was read as PGC1a Ac signal -47.
Screening O=C(c1ccc(F)cc1)C(CN1CCOCC1)c1ccccc1 (stereo not given) returned PGC1a Ac signal -60.
Screening COc1ccc(CCN2C(=O)CC(C(C)c3ccccc3)C2=O)cc1OC (stereo not given) returned PGC1a Ac signal -45.
`CC(C)(c1ccccc1)c1ccc(OCCCNCCO)cc1` gave PGC1a Ac signal 88*.
C(=N\Nc1nc2ccccc2[nH]1)/c1ccc2ncccc2c1 was read as PGC1a Ac signal -49.
`CCOC(=O)N1C/C(=C\c2ccccc2)C(=O)/C(=C/c2ccccc2)C1` gave PGC1a Ac signal 497*.
Screening COc1ccc(C2NC3=C(CCC3)C3(C#N)C(OC)(OC)N=C(N)C23C#N)cc1 (stereo not given) returned PGC1a Ac signal -41.
COCCCNC1CS(=O)(=O)CC1O (stereo not given) was read as PGC1a Ac signal -45.
CCN1C(=O)CCCc2ccccc21 was read as PGC1a Ac signal -68.
Screening CC1(C)OC(C)(C)/C(=C\c2ccc(OCC(N)=O)cc2)C1=O returned PGC1a Ac signal -46.
O=C(Cc1ccccn1)NCC[C@@H]1CC[C@H](NC(=O)Nc2ccc(C(F)(F)F)cc2)[C@H](CO)O1 was read as PGC1a Ac signal -78.
Screening CC(C)NC(=S)N=Nc1c(O)[nH]c2ccc(C(C)C)cc12 returned PGC1a Ac signal -48.
Cc1ccc(S(=O)(=O)N(C)C[C@@H]2OCCCC[C@H](C)Oc3ccc(NS(C)(=O)=O)cc3C(=O)N([C@@H](C)CO)C[C@@H]2C)cc1 was read as PGC1a Ac signal -42.
Screening Cc1cc(Br)c(OCc2ccc(C(=O)N/N=C/c3ccc[nH]3)cc2)c(Br)c1 returned PGC1a Ac signal -87.
